Source: PubChem BioAssay (Broad Institute)
Ecoli rRNA inh: selective bacterial rRNA inhibition in E. coli. GFP signal change (wild-type ribosome), % (concentration not given with the values). hit rate 1.6% among 350,000. E. coli WT GFP vs humanized-ribosome RFP mutants, fluorescence, 24 h; active compounds read low; DMSO median 0, no signal -100;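 active = significant combined selectivity score with lowered wild-type GFP, culture density cut under 30%, mutant RFP and density less affected; inactive = any of these conditions unmet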
SIRT5 inh: sirtuin-5 (human) deacylase inhibition | Q9NXA8 | AID 652115 | hit rate 1.1% among 330,000 | inhibition, % at 15 µM | Purified SirT5, succinyl-peptide AMC, trypsin-coupled fluorescence; in the data active = inhibition above about 15%
S100A4 MyoIIA: blocks human S100A4 binding to myosin IIA peptide. S100A4/TAMRA-MyoIIA peptide fluorescence polarization. inhibition, % at 10.7 µM. hit rate 0.14% among 360,000. AID 652163;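 active = mean inhibition of at least 70% across replicates, with every replicate also reaching that level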
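incubation = readout 5 min after mixing, signal stable up to 60 min | system = S100A4 monomer protein | buffer or medium = HEPES pH 7.2 with CaCl2, KCl, NaCl, DTT, Triton | benchmarks = neutral control DMSO, positive control TFP | also added = fluorescent myosin IIA peptide, 5 nM | compound dosing = one concentration per compound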
ERAP1 inh: inhibitors of human ERAP1 aminopeptidase. hit rate 0.15% among 340,000. inhibition, % at 10.7 µM. recombinant ERAP1, Leu-AMC fluorescence, 60 min. Q9NZ08;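 active = mean replicate inhibition of at least 30%, or all replicates individually reaching that 30% level; inactive = mean below 30% and not every replicate reaching it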;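 also: 0% = neutral control wells and 100% = L-leucinethiol positive control wells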
Target sequence (Q9NZ08 whole entry, looked up): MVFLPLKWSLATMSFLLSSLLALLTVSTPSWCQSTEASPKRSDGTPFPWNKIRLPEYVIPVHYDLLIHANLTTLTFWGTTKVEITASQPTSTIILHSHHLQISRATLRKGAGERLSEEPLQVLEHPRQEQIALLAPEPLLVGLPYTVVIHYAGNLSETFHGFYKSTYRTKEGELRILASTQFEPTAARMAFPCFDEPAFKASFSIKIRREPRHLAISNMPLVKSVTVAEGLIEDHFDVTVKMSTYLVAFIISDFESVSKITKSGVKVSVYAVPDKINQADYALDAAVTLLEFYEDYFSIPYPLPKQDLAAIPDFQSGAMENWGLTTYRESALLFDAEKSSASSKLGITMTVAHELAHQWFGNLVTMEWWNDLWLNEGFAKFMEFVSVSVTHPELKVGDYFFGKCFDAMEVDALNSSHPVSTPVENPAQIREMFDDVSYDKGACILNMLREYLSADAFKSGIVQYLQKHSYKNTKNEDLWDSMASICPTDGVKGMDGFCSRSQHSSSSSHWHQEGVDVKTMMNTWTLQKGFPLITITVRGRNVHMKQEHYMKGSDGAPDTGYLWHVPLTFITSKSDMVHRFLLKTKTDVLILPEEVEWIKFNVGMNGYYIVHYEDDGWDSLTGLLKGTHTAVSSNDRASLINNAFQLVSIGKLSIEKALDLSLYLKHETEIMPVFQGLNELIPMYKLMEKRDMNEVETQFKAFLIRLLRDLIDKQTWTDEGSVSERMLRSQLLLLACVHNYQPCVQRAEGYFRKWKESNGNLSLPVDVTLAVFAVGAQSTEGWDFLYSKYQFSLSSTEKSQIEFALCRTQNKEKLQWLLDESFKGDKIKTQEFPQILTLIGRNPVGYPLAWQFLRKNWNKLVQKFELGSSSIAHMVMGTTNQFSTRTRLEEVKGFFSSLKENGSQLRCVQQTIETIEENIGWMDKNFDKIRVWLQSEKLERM
CFTR F508del cor: CFTR F508del correction in bronchial cells | hit rate 0.36% among 350,000 | activity (quench increase), % at 7.58 µM | AID 720511 | CFBE cells, YFP halide quenching; stimulated with forskolin plus potentiator P3; % fluorescence drop versus neutral controls;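 active = mean added fluorescence quench of at least 8% versus neutral control, with both replicates also reaching 8%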;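 also: cells transiently co-express mutant CFTR-F508del with the halide-sensitive YFP; corrector assay measuring rescue of mutant channel to the surface after 24 h compound exposure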
Numbers without * were called inactive; x = not tested or not shown; ! = repeats disagree. Only some compounds are listed: those with a hit (about 3.1% of all), similar ones and a draw of the others.

SMILES | Ecoli rRNA inh | SIRT5 inh | S100A4 MyoIIA | ERAP1 inh | CFTR F508del cor
COc1ccc(C(C#N)=C2C=CC(=NO)C(C)=C2Cl)cc1 | -5 | -30 | 1 | 1 | -4
COC(=O)[C@@H](Cc1ccccc1)NC(=O)/C=C/[C@H]1O[C@@H](n2cnc3c(NC(=O)c4ccccc4)ncnc32)[C@H](O)[C@@H]1O | 11 | 31* | -15 | 1 | 1
O=C(C[C@@H]1C=C[C@@H](NC(=O)CN2CCOCC2)[C@H](CO)O1)NC1CCCCC1 | 0 | 26* | 4 | -1 | 1
O=C(N/N=C/C(Br)=C\c1ccccc1)c1cccs1 | -12 | 20* | -7 | x | -3
Cc1cc(OCC(=O)O/N=C(\N)Cc2cccs2)ccc1Br | -24* | 2 | 0 | -1 | 4
Cc1ccc(-c2ccc(C3[C@H]4CNC[C@@H]3N4S(=O)(=O)c3ccc(C)cc3)cc2)cc1 (stereo not given in full) | -54 | -1 | -24 | 0 | -2
CCC1=C(CC2NCCc3ccccc32)CC2c3cc(OC)c(OC)cc3CCN2C1 (stereo not given) | 16 | x | 19 | -2 | 10*
CC(C)CCNC(=O)C(c1ccco1)N(CC1CCCO1)C(=O)Cn1nnc2ccccc21 (stereo not given) | 4 | -4 | -9 | 1 | x
O=C1NC(CCc2ccccc2)C(=O)N1CCOc1ccccc1 (stereo not given) | -27* | -3 | 2 | 7 | 3
CC(C)c1[nH]nc2c1C(c1ccc(OC(=O)c3ccco3)cc1)C(C#N)=C(N)O2 (stereo not given) | -27* | -10 | 2 | 1 | -3
CNC[C@H]1Oc2c(N)cccc2C(=O)N([C@@H](C)CO)C[C@@H]1C | 2 | x | 12 | -3 | -1
CCCCOc1ccc(/C=C/C(=O)NCCc2nc3ccccc3[nH]2)cc1 | 2 | 2 | -9 | 1 | x
COc1ccc(-n2nc3cc(C)c(NC(C)=O)cc3n2)cc1 | 10 | -3 | 9 | 7 | -2
CCCNC(=O)C[C@H]1C[C@H]2c3cc(NS(=O)(=O)c4cccc(OC)c4)ccc3O[C@H]2[C@H](CO)O1 | -6 | -5 | 10 | 0 | -3
COc1ccc(NC(=O)N(C)C[C@H]2OCCCC[C@@H](C)Oc3ccc(NS(=O)(=O)c4cccs4)cc3C(=O)N([C@H](C)CO)C[C@@H]2C)cc1 | 0 | 6 | -4 | -7 | -2
Cc1ccc(C)c(C(=O)COC(=O)C(C)N2C(=O)C3C4CCC(C4)C3C2=O)c1 (stereo not given) | -29* | -17 | -5 | 1 | -5
CCCNC(=O)N(C)C[C@H]1Oc2cc(C#CC(C)C)ccc2S(=O)(=O)N([C@H](C)CO)C[C@@H]1C | -4 | 19* | -44 | -4 | -3
C[C@H]1CN([C@@H](C)CO)C(=O)c2cc(NS(=O)(=O)c3ccc(F)cc3)ccc2O[C@@H]1CN(C)Cc1ccc(-c2ccccc2)cc1 | -2 | 15* | -15 | -1 | 3
O=C(OCc1nc2ccccc2s1)c1ccccc1O | -29 | -3 | -4 | -3 | -7
COc1ccccc1Cc1c(-c2ccc(Cl)cc2)nc2c(C)cc(Br)cn12 | x | 0 | -11 | 1 | 2
O=C(N/N=C/c1ccncc1)C1CC1(c1ccccc1)c1ccccc1 (stereo not given) | -22* | -2 | 5 | -2 | 0
CCCCc1cc(=O)oc2cc(C)cc(OCC(=O)N3CCC(C(=O)O)(c4ccccc4)CC3)c12 | -13* | -18 | 1 | -4 | 2
C[C@@H]1CCCCO[C@@H](CN(C)Cc2ccc(C(F)(F)F)cc2)[C@H](C)CN([C@H](C)CO)C(=O)c2cc(NS(=O)(=O)c3ccc(Cl)cc3)ccc2O1 | 3 | 16* | 6 | 3 | -1
CCCCn1nc2cc(C(=O)NCCc3ccc(C)cc3)ccc2c1OCC | -38* | -5 | -3 | -4 | -2
O=C(/C=C/c1ccco1)NC(=S)Nc1ccc(C(=O)O)cc1 | 3 | 22* | -7 | 2 | 1
SMILES | Ecoli rRNA inh | SIRT5 inh | S100A4 MyoIIA | ERAP1 inh | CFTR F508del cor
Cc1noc(C)c1S(=O)(=O)Nc1ccc2c(c1)CC(=O)N([C@H](C)CO)C[C@@H](C)[C@@H](CN(C)C(=O)Nc1ccc3c(c1)OCO3)O2 | 4 | x | x | x | -3
CCOC(=O)c1c(N)sc(C(=O)Nc2ccccc2)c1C | -25 | -2 | -1 | 1 | 0
COc1ccc(NC(=O)N(C)C[C@@H]2OCCCC[C@@H](C)Oc3ccc(NC(=O)Nc4ccc(C(F)(F)F)cc4)cc3C(=O)N([C@@H](C)CO)C[C@@H]2C)cc1 | 5 | 16* | -2 | -1 | 4
COc1ccc(C2CC(c3ccccc3O)=NN2c2ccccc2)cc1 (stereo not given) | -21* | -4 | -1 | 2 | 0
O=C(CCCN1C(=O)C(c2ccccc2)Oc2cccnc21)Nc1cccc(F)c1 (stereo not given) | -27* | -2 | -3 | -2 | 1
O=C1c2ccccc2NC(c2cccc([N+](=O)[O-])c2)N1CCc1ccccc1 (stereo not given) | -20* | -8 | -2 | 0 | 2
Cc1cc(OCc2cc(C(=O)NC(C)c3c(C)nn(C)c3C)no2)cc(C)c1Cl (stereo not given) | -4 | 18* | 3 | 0 | 2
COc1ccc(C#Cc2ccc3c(c2)O[C@@H](CN(C)C(=O)NC2CCCCC2)[C@H](C)CN([C@H](C)CO)S3(=O)=O)cc1 | 0 | -4 | -2 | 2 | 4
CCOC(=O)C1(CC2CC2)CCN(Cc2cn[nH]c2-c2cccc(F)c2)CC1 | -8 | 17* | 6 | -2 | 2
COc1ccc(S(=O)(=O)N2CCC(NC(=O)C(Cc3cccc(OC)c3OC)NC(C)=O)CC2)cc1 (stereo not given) | 10 | 18* | 10 | -2 | 1
O=C1NC[C@H](CCCCN2C[C@H](Cc3ccccc3)N(CCc3ccc(O)cc3)C(=O)C2=O)N(CCc2ccccc2)C1=O | -18* | 3 | 0 | -6 | 1
O=[N+]([O-])c1cccc(COc2ccc(CN3CCCC3)cc2)c1 | -4 | -4 | 4 | -4 | 0
COc1ccc(Nc2nc(-c3cccnc3)cs2)c(OC)c1 | -16 | 0 | -6 | 0 | 4
COC(=O)c1ccc(NC(=S)NCCCn2ccnc2)cc1 | 6 | 20* | 7 | -2 | -4
CCCCN(C)C1=CC2=CC(=C(C#N)C#N)CCC2CC1 (stereo not given) | 87 | -5 | -26 | -2 | 34*
CCNc1c([N+](=O)[O-])c(=O)n(CC)c2ccccc12 | -33* | -3 | -2 | 2 | 1
